ChEMBL document CHEMBL5331136, “Design, Synthesis, and Biological Evaluation of Novel Spiro Imidazobenzodiazepines to Identify Improved Inhaled Bronchodilators” (J Med Chem, 2023)
≈ marks a conversion by molar mass, not a printed value. Calls of active or inactive are those of the source. The rule behind the calls is not given here.

Assays:
[1] = molecular target: GABA-A receptor; anion channel (Rattus norvegicus) (UniProt O09028+P15431+P18506+P18508+P19969+P20236+P23574+P23576+P28471+P28473+P30191+P62813+P63079+P63138+Q91ZM7+Q9ES14); assay: Displacement of [3H]flunitrazepam from GABAA receptor in rat brain extract at 10 uM relative to control; format: tissue-based
[2] = Aqueous solubility of the compound at […] under shaking condition for 24 hrs by UV absorbance based analysis; format: physicochemical; conditions: for solubility: buffer, 24 h; for solubility at 24 h: aqueous
HEK293 = assay: Cytotoxicity against HEK293 cells assessed as lethal dose measured after 18 hrs by CellTiter-Glo assay; format: functional; conditions: Homo sapiens, read-out: LD50 (the source's name)
How it was run: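 HEK293T cells grown in DMEM/high glucose with NEAA, HEPES, pen/strep, 10% heat-inactivated FBS. Plated 15,000 cells/well, then 4 h at 37 °C, 5% CO2. Compound added as 1:3 serial dilutions, top final concentration 300 µM. After 18 h, read luminescence by CellTiter-Glo. DMSO negative control, aminoketone positive control. Three independent experiments in quadruplicate, variable-slope nonlinear regression.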

[3] = molecular target: GABA-A receptor; anion channel; assay: Displacement of [3H]flunitrazepam from GABAA receptor in rat brain extract; format: tissue-based
Mus musculus = assay: Induction of bronchodilation in A/J mouse assessed as reduction in sRaw values at 7.2 mg/kg administered as nebulized compound; format: functional, organism-based
How it was run: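 Female A/J mice, no allergen sensitization, trained 5 days in a double-chamber plethysmograph while conscious. Compound nebulized in PBS at 7.2 mg/kg, then five nebulized methacholine challenges (in water). Each nebulization under 1 min, 3 min recording, 1 min pause. sRaw calculated per interval. n = 12, two-way repeated-measures ANOVA against vehicle.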

[4] = Metabolic stability in mouse liver S9 fraction assessed as parent compound remaining at 10 uM measured after 120 mins in presence of UDP-glucuronic acid by LC-MS/MS analysis; format: ADME, subcellular; conditions: read-out: Stability
How it was run: (§1)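 Liver S9 (human or mouse), protein 0.5 mg/mL, compound 10 µM (from 1 mM DMSO stock), phosphate buffer pH 7.4, […], alamethicin 0.0225 mg/mL final. Preincubated 5 min at 37 °C, then S9 added. Aliquots at 0 and 120 min quenched in cold methanol with 5 µM 4,5-diphenylimidazole internal standard. Parent remaining from LC-MS/MS peak-area ratio. Two independent assays in triplicate (n = 6).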

[5] = Metabolic stability in human liver S9 fraction assessed as parent compound remaining at 10 uM measured after 120 mins in presence of UDP-glucuronic acid by LC-MS/MS analysis; format: ADME, subcellular; conditions: read-out: Stability; how it was run: as §1
[6] = Metabolic stability in human liver S9 fraction assessed as parent compound remaining at 10 uM measured after 120 mins in presence of NADPH by LC-MS/MS analysis; format: ADME, subcellular; conditions: for remaining at 2 h, 10 µM: liver S9 fraction, read-out: Stability
[7] = Metabolic stability in mouse liver S9 fraction assessed as parent compound remaining at 10 uM measured after 120 mins in presence of NADPH by LC-MS/MS analysis; format: ADME, subcellular; conditions: read-out: Stability
[8] = Inhibition of sensorimotor coordination in Swiss Webster mouse at 40 mg/kg, po measured after 10 to 30 mins by rotarod analysis; format: toxicity, organism-based; conditions: in vivo, time 10-30 min
How it was run: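 Female Swiss Webster mice, 10 weeks old, trained on rotarod at 15 rpm for 3 min. Single oral gavage, 100 µL, in 2.5% PEG400/97.5% 2% HPMC. Tested 3 min at 10, 30 and 60 min after dosing; fall time recorded at second fall. n = 12, two-way repeated-measures ANOVA with Bonferroni posttest.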

Trachea = assay: Induction of smooth muscle relaxation in Hartley guinea pig trachea ring assessed as reduction in substance P induced smooth muscle constriction at 25 uM measured after 30 mins; format: functional, tissue-based; conditions: Cavia porcellus

Structure (SMILES): CCOC(=O)c1ncn2c1C1(CC1)N=C(c1ccccc1F)c1cc(Cl)ccc1-2
- Activity [1]: 34%
- solubility [2]: 54 µM (≈ 22.1 µg/mL)
- CC50 (HEK293): > 150 µM

Structure (SMILES): CCC1N=C(c2ccccc2F)c2cc(Br)ccc2NC1=O (racemic)
- Activity [1]: 95%
- solubility at 24 h [2]: 397 µM (≈ 143 µg/mL)
- IC50 [3]: 134 µM
- CC50 (HEK293): > 150 µM

Structure (SMILES): CC1(C)N=C(c2ccccc2F)c2cc(Br)ccc2-n2cnc(C(=O)O)c21
- Activity (Mus musculus): inactive
- remaining at 2 h, 10 µM [4]: 107%
- remaining at 2 h, 10 µM [5]: 111%
- remaining at 2 h, 10 µM [6]: 106%
- remaining at 2 h, 10 µM [7]: 106%
- Activity [1]: 74%
- Activity [8]: Non-Toxic
- solubility [2]: 4400 µM (≈ 1880 µg/mL)
- CC50 (HEK293): > 300 µM

Structure (SMILES): O=C(O)c1ncn2c1C1(CC1)N=C(c1ccccc1F)c1ccccc1-2
- Activity (Mus musculus): Active
- remaining at 2 h, 10 µM [4]: 99%
- remaining at 2 h, 10 µM [5]: 96%
- remaining at 2 h, 10 µM [6]: 106%
- remaining at 2 h, 10 µM [7]: 108%
- Activity [1]: 74%
- Activity [8]: Non-Toxic
- solubility [2]: 15100 µM (≈ 5240 µg/mL)
- CC50 (HEK293): > 300 µM
- Activity (Trachea): Active

Structure (SMILES): CCOC(=O)c1ncn2c1C1(CC1)N=C(c1ccccc1F)c1cc(Br)ccc1-2
- Activity [1]: 94%
- solubility [2]: 141 µM (≈ 64.1 µg/mL)
- CC50 (HEK293): > 120 µM

Structure (SMILES): CCOC(=O)c1ncn2c1C1(CCCCC1)N=C(c1ccccc1F)c1cc(Br)ccc1-2
- Activity [1]: 74%
- solubility [2]: 141 µM (≈ 70 µg/mL)
- CC50 (HEK293): 96 µM

Structure (SMILES): CC1(C)N=C(c2ccccc2F)c2cc(Br)ccc2NC1=O
- Activity [1]: 70%
- solubility [2]: 319 µM (≈ 115 µg/mL)
- CC50 (HEK293): > 150 µM

Structure (SMILES): O=C(O)c1ncn2c1C1(CC1)N=C(c1ccccc1F)c1cc(Cl)ccc1-2
- remaining at 2 h, 10 µM [4]: 98%
- remaining at 2 h, 10 µM [5]: 103%
- remaining at 2 h, 10 µM [6]: 103%
- remaining at 2 h, 10 µM [7]: 101%
- Activity [1]: 18%
- Activity [8]: Non-Toxic
- solubility [2]: 36200 µM (≈ 13800 µg/mL)
- CC50 (HEK293): > 300 µM

Structure (SMILES): CCOC(=O)c1ncn2c1C1(CCC1)N=C(c1ccccc1F)c1cc(Br)ccc1-2
- Activity [1]: 83%
- solubility [2]: 186 µM (≈ 87.1 µg/mL)
- CC50 (HEK293): > 120 µM

Structure (SMILES): O=C1Nc2ccc(Br)cc2C(c2ccccc2F)=NC12CCCCC2
- Activity [1]: 33%
- solubility [2]: 94 µM (≈ 37.7 µg/mL)
- CC50 (HEK293): 87 µM

Structure (SMILES): CCOC(=O)c1ncn2c1C(CC)N=C(c1ccccc1F)c1cc(Br)ccc1-2 (racemic)
- Activity [1]: 61%
- solubility at 24 h [2]: 417 µM (≈ 190 µg/mL)
- IC50 [3]: 175 µM
- CC50 (HEK293): > 300 µM

Structure (SMILES): O=C(O)c1ncn2c1C1(CC1)N=C(c1ccccc1F)c1cc(Br)ccc1-2
- Activity (Mus musculus): Active
- remaining at 2 h, 10 µM [4]: 90%
- remaining at 2 h, 10 µM [5]: 69%
- remaining at 2 h, 10 µM [6]: 104%
- remaining at 2 h, 10 µM [7]: 120%
- Activity [1]: 97%
- Activity [8]: Non-Toxic
- solubility [2]: 8200 µM (≈ 3500 µg/mL)
- IC50 [3]: 9 µM
- CC50 (HEK293): > 300 µM
- Activity (Trachea): Active

Structure (SMILES): O=C(O)c1ncn2c1C1(CCCCC1)N=C(c1ccccc1F)c1cc(Br)ccc1-2
- Activity (Mus musculus): inactive
- remaining at 2 h, 10 µM [4]: 78%
- remaining at 2 h, 10 µM [5]: 106%
- remaining at 2 h, 10 µM [6]: 107%
- remaining at 2 h, 10 µM [7]: 111%
- Activity [1]: 24%
- Activity [8]: Non-Toxic
- solubility [2]: 46900 µM (≈ 22000 µg/mL)
- CC50 (HEK293): > 300 µM
- Activity (Trachea): Active

Structure (SMILES): O=C1Nc2ccc(Br)cc2C(c2ccccc2F)=NC12CCCC2
- Activity [1]: 13%
- solubility [2]: 98 µM (≈ 38 µg/mL)
- CC50 (HEK293): > 120 µM

Structure (SMILES): CCOC(=O)c1ncn2c1C(C)(C)N=C(c1ccccc1F)c1cc(Br)ccc1-2
- Activity [1]: 78%
- solubility [2]: 103 µM (≈ 47 µg/mL)
- CC50 (HEK293): > 150 µM

Structure (SMILES): CCOC(=O)c1ncn2c1C1(CC1)N=C(c1ccccc1F)c1cc(C3CC3)ccc1-2
- Activity [1]: 22%
- solubility [2]: 96 µM (≈ 39.9 µg/mL)
- CC50 (HEK293): > 120 µM

Structure (SMILES): O=C(O)c1ncn2c1C1(CC1)N=C(c1ccccc1F)c1cc(C3CC3)ccc1-2
- remaining at 2 h, 10 µM [4]: 95%
- remaining at 2 h, 10 µM [5]: 96%
- remaining at 2 h, 10 µM [6]: 107%
- remaining at 2 h, 10 µM [7]: 102%
- Activity [1]: 58%
- Activity [8]: Non-Toxic
- solubility [2]: 12800 µM (≈ 4960 µg/mL)
- CC50 (HEK293): > 300 µM

Structure (SMILES): C#Cc1ccc2c(c1)C(c1ccccc1F)=NC1(CC1)C1C(C(=O)OCC)N=CN21 (stereo not given)
- Activity [1]: 56%
- solubility [2]: 53 µM (≈ 21.3 µg/mL)
- CC50 (HEK293): > 150 µM

Structure (SMILES): CCOC(=O)c1ncn2c1C1(CCCC1)N=C(c1ccccc1F)c1cc(Br)ccc1-2
- Activity [1]: 19%
- solubility [2]: 144 µM (≈ 69.5 µg/mL)
- CC50 (HEK293): 106 µM

Structure (SMILES): O=C(O)c1ncn2c1C1(CCC1)N=C(c1ccccc1F)c1cc(Br)ccc1-2
- Activity (Mus musculus): inactive
- remaining at 2 h, 10 µM [4]: 91%
- remaining at 2 h, 10 µM [5]: 113%
- Stability ([6]; s9, 2 h, 10 µM): 122%
- remaining at 2 h, 10 µM [7]: 90%
- Activity [1]: 59%
- Activity [8]: Non-Toxic
- solubility [2]: 58700 µM (≈ 25800 µg/mL)
- IC50 [3]: 1830 µM
- CC50 (HEK293): > 300 µM

Structure (SMILES): O=C(O)c1ncn2c1C1(CCCC1)N=C(c1ccccc1F)c1cc(Br)ccc1-2
- Activity (Mus musculus): inactive
- remaining at 2 h, 10 µM [4]: 92%
- remaining at 2 h, 10 µM [5]: 96%
- remaining at 2 h, 10 µM [6]: 114%
- remaining at 2 h, 10 µM [7]: 117%
- Activity [1]: 2%
- Activity [8]: Non-Toxic
- solubility [2]: 46700 µM (≈ 21200 µg/mL)
- CC50 (HEK293): > 300 µM

Structure (SMILES): CCC1N=C(c2ccccc2F)c2cc(Br)ccc2-n2cnc(C(=O)O)c21 (racemic)
- Activity (Mus musculus): Active
- remaining at 2 h, 10 µM [4]: 114%
- remaining at 2 h, 10 µM [5]: 111%
- remaining at 2 h, 10 µM [6]: 119%
- remaining at 2 h, 10 µM [7]: 108%
- Activity [1]: 102%
- Activity [8]: Non-Toxic
- solubility at 24 h [2]: 77600 µM (≈ 33200 µg/mL)
- IC50 [3]: 145 µM
- CC50 (HEK293): > 300 µM

Structure (SMILES): C#Cc1ccc2c(c1)C(c1ccccc1F)=NC1(CC1)c1c(C(=O)O)ncn1-2
- Activity (Mus musculus): Active
- remaining at 2 h, 10 µM [4]: 113%
- remaining at 2 h, 10 µM [5]: 93%
- remaining at 2 h, 10 µM [6]: 106%
- remaining at 2 h, 10 µM [7]: 108%
- Activity [1]: 55%
- Activity [8]: Non-Toxic
- solubility [2]: 40300 µM (≈ 15000 µg/mL)
- CC50 (HEK293): > 300 µM
- Activity (Trachea): Active

Structure (SMILES): O=C1Nc2ccc(Cl)cc2C(c2ccccc2F)=NC12CC2
- Activity [1]: 90%
- solubility [2]: 39 µM (≈ 12.3 µg/mL)
- CC50 (HEK293): > 150 µM

Structure (SMILES): O=C1Nc2ccc(Br)cc2C(c2ccccc2F)=NC12CCC2
- Activity [1]: 71%
- solubility [2]: 109 µM (≈ 40.7 µg/mL)
- CC50 (HEK293): > 150 µM

Structure (SMILES): O=C1Nc2ccc(Br)cc2C(c2ccccc2F)=NC12CC2
- Activity [1]: 97%
- solubility [2]: 321 µM (≈ 115 µg/mL)
- CC50 (HEK293): > 150 µM
